From PMC9827987 (Chemmedchem, 2022)
Read-outs that look alike come from different tables or passages of the source.

Tests used:
[1] = tested on: P. falciparum V1/S (QM PfDHFR); test: In vitro antimalarial activity, 3H-hypoxanthine incorporation, V1S; format: cell-based; conditions: Plasmodium falciparum, read-out: IC50 PfV1S
In short: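 P. falciparum V1/S (quadruple-mutant PfDHFR, chloroquine-resistant) grown in human erythrocytes at 37 °C under 3% CO2. Medium was RPMI 1640 with 25 mM HEPES, 0.2% NaHCO3, 40 µg/mL gentamicin and 8% human serum. Activity was measured by ³H-hypoxanthine incorporation.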

PfDHFR-QM = PfDHFR-QM (Plasmodium falciparum, UniProt P13922, I164L/N51I); test: DHFR enzyme inhibition assay, quadruple mutant; format: biochemical
[2] = tested on: P. falciparum TM4/8.2 (wild type PfDHFR); test: In vitro antimalarial activity, 3H-hypoxanthine incorporation, TM4/8.2; format: cell-based; conditions: Plasmodium falciparum
KB cells = test: Cytotoxicity, sulforhodamine B staining, KB; format: cell-based; conditions: Homo sapiens, read-out: IC50 KB
HsDHFR = molecular target: T1, HsDHFR (Homo sapiens, UniProt P00374); test: biochemical
T1 sequence (P00374 1-187): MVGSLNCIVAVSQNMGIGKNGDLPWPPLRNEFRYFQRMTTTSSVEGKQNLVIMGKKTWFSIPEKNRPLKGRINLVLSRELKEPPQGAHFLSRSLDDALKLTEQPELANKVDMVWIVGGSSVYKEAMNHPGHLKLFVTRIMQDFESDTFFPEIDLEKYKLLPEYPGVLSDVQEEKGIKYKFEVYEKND

PfDHFR-WT = PfDHFR-WT (Plasmodium falciparum, UniProt P13922, N108S/R59C); test: DHFR enzyme inhibition assay, wild type; format: biochemical
[3] = read-out: IC50 PfTM4/8.2, WT P. falciparum, drug sensitive strain

SMILES	IC50 [1] [µM]	Ki (PfDHFR-QM) [µM]	IC50 ([2]; read-out: IC50 PfTM4/8.2) [µM]	IC50 (KB cells) [µM]	Ki (HsDHFR) [µM]	Ki (PfDHFR-WT) [µM]	IC50 [2, 3] [µM]
COc1ccccc1CCNCc1c(N)nc(N)nc1-c1ccccc1 [7 a, 6‐Phenyl‐5‐{[(2‐methoxyphenethyl)amino]methyl}pyrimidine‐2,4‐diamine]	54 ± 2	0.208 ± 0.003	27 ± 3	> 100	> 500	0.243 ± 0.021	–
COc1cccc(CCNCc2c(N)nc(N)nc2-c2ccccc2)c1 [7 b, 6‐Phenyl‐5‐{[(3‐methoxyphenethyl)amino]methyl}pyrimidine‐2,4‐diamine]	48 ± 1	0.074 ± 0.001	27 ± 4	> 100	> 500	0.107 ± 0.003	–
COc1ccc(CCNCc2c(N)nc(N)nc2-c2ccccc2)cc1 [7 c, 6‐Phenyl‐5‐{[(4‐methoxyphenethyl)amino]methyl}pyrimidine‐2,4‐diamine]	34 ± 2	0.069 ± 0.005	28 ± 5	> 100	> 500	0.086 ± 0.013	–
COc1ccccc1CCNCc1c(N)nc(N)nc1C1CC1 [7 d, 6‐Cyclopropyl‐5‐{[(2‐methoxyphenethyl)amino]methyl}pyrimidine‐2,4‐diamine]	35 ± 4	0.031 ± 0.002	–	> 100	1.59 ± 0.029	0.015 ± 0.001	25 ± 1
COc1cccc(CCNCc2c(N)nc(N)nc2C2CC2)c1 [7 e, 6‐Cyclopropyl‐5‐{[(3‐methoxyphenethyl)amino]methyl}pyrimidine‐2,4‐diamine]	13 ± 1	0.026 ± 0.0005	–	74 ± 4	1.04 ± 0.034	0.0044 ± 0.0002	4.2 ± 0.2
COc1ccc(CCNCc2c(N)nc(N)nc2C2CC2)cc1 [7 f, 6‐Cyclopropyl‐5‐{[(4‐methoxyphenethyl)amino]methyl}pyrimidine‐2,4‐diamine]	15 ± 3	0.029 ± 0.0006	–	72 ± 1	0.647 ± 0.006	0.0035 ± 0.0004	3.5 ± 0.2
Nc1nc(N)c(CNCCc2ccccc2F)c(C2CC2)n1 [7 g, 6‐Cyclopropyl‐5‐{[(2‐fluorophenethyl)amino]methyl}pyrimidine‐2,4‐diamine]	25 ± 2	0.031 ± 0.002	–	> 100	0.205 ± 0.001	0.0082 ± 0.0003	12 ± 5
Nc1nc(N)c(CNCCc2cccc(F)c2)c(C2CC2)n1 [7 h, 6‐Cyclopropyl‐5‐{[(3‐fluorophenethyl)amino]methyl}pyrimidine‐2,4‐diamine]	20 ± 2	0.026 ± 0.002	–	> 100	0.458 ± 0.031	0.01 ± 0.0003	4.2 ± 0.3
Nc1nc(N)c(CNCCc2ccc(F)cc2)c(C2CC2)n1 [7 i, 6‐Cyclopropyl‐5‐{[(4‐fluorophenethyl)amino]methyl}pyrimidine‐2,4‐diamine]	48 ± 5	0.035 ± 0.002	–	> 100	0.212 ± 0.012	0.0057 ± 0.0005	23 ± 3
Nc1nc(N)c(CNCCc2ccccc2Cl)c(C2CC2)n1 [7 j, 6‐Cyclopropyl‐5‐{[(2‐chlorophenethyl)amino]methyl}pyrimidine‐2,4‐diamine]	17 ± 3	0.023 ± 0.0006	–	83 ± 7	0.304 ± 0.016	0.0093 ± 0.0005	0.4 ± 0.01
Nc1nc(N)c(CNCCc2cccc(Cl)c2)c(C2CC2)n1 [7 k, 6‐Cyclopropyl‐5‐{[(3‐chlorophenethyl)amino]methyl}pyrimidine‐2,4‐diamine]	14 ± 4	0.02 ± 0.0009	–	82 ± 13	0.345 ± 0.007	0.0025 ± 0.0001	4.2 ± 0.9
Nc1nc(N)c(CNCCc2ccc(Cl)cc2)c(C2CC2)n1 [7 l, 6‐Cyclopropyl‐5‐{[(4‐chlorophenethyl)amino]methyl}pyrimidine‐2,4‐diamine]	18 ± 3	0.027 ± 0.0001	–	70 ± 0.5	0.142 ± 0.006	0.0025 ± 0.0002	5 ± 0.6
Nc1nc(N)c(CNCCc2ccc(Cl)cc2Cl)c(C2CC2)n1 [7 m, 6‐Cyclopropyl‐5‐{[(2,4‐dichlorophenethyl)amino]methyl}pyrimidine‐2,4‐diamine]	6.3 ± 1.2	–	–	66 ± 2	0.131 ± 0.005	0.002 ± 3e-05	3.6 ± 0.2
